Measurements published in ChEMBL document CHEMBL1926652, “Effect of 2',6'-dimethyl-L-tyrosine (Dmt) on pharmacological activity of cyclic endomorphin-2 and morphiceptin analogs” (Bioorg Med Chem, 2011).
Activity calls are given as the source filed them. Where a SMILES comes first, the peptide text is derived from it. Bridges are numbered along the chain shown (N, C = ends). [ ]: non-standard residue; d: D form. Dmt = Cc1cc(O)cc(C)c1C[C@H](N)C(=O)O

Tests used:
Mus musculus [1] = test: Antinociceptive activity in icv dosed in Swiss albino mouse assessed as paw licking latency by hot plate method; assay type: functional, organism-based
Method in brief: (§1)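 Male Swiss albino mice (20–26 g), 10 per group. Peptides dissolved in DMSO, diluted in saline, given i.c.v. with a Hamilton syringe and 0.5 mm needle, 5 min before testing in dose–response runs. Mouse confined by a plastic cylinder on a 55 °C hot plate. Latencies to paw licking, rearing and jumping recorded, 240 s cut-off. %MPE = (t1−t0)/(t2−t0)×100. ED50 derived from dose–response.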

Mus musculus [2] = test: Antinociceptive activity in icv dosed in Swiss albino mouse assessed as rearing latency by hot plate method; assay type: functional, organism-based; method in brief: as §1
[3] = Half life in Wistar rat brain at 0.5 mM by RP-HPLC analysis; assay type: ADME, tissue-based
Method in brief: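 Pooled rat brains homogenized in 20 volumes of 50 mM Tris-HCl, pH 7.4. Homogenate at 10 mg protein/ml incubated with an equal volume of 0.5 mM peptide at 37 °C for 0–60 min. Reaction stopped on ice with 1 M HCl, then centrifuged at 20,000g. Three experiments in duplicate.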

Mu-type opioid receptor = Mu-type opioid receptor (Rattus norvegicus, UniProt P33535); test: Displacement of [3H]DAMGO from Wistar rat mu opioid receptor by liquid scintillation counting
Sequence of Mu-type opioid receptor (P33535 whole entry): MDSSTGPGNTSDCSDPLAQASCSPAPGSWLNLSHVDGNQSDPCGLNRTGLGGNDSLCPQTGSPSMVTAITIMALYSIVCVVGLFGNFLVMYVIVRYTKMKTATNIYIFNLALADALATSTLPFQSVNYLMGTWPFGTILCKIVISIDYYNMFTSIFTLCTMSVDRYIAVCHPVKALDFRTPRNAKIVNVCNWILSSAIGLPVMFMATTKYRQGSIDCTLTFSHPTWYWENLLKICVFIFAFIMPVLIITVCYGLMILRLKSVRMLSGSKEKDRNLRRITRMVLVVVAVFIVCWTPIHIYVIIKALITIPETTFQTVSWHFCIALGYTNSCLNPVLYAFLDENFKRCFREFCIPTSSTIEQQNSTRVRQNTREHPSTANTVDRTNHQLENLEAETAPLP
Method in brief: (§2)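 Crude membranes from Wistar rat brain incubated with [3H]DAMGO for mu or [3H][Ile5,6]deltorphin-2 for delta. Non-specific binding defined with naloxone. Reaction ended by rapid filtration on GF/B strips soaked in 0.5% […], then two ice-cold Tris-HCl washes. Bound radioactivity counted by liquid scintillation after overnight extraction. IC50 from three independent experiments in duplicate; ratio is delta IC50/mu IC50.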

[4] = molecular target: Delta-type opioid receptor (Rattus norvegicus, UniProt P33533); test: Displacement of [3H][Ile5,6]deltorphin 2 from delta opioid receptor in Wistar rat brain membrane by liquid scintillation counting; assay type: cell membranes; method in brief: as §2
Sequence of Delta-type opioid receptor (P33533 whole entry): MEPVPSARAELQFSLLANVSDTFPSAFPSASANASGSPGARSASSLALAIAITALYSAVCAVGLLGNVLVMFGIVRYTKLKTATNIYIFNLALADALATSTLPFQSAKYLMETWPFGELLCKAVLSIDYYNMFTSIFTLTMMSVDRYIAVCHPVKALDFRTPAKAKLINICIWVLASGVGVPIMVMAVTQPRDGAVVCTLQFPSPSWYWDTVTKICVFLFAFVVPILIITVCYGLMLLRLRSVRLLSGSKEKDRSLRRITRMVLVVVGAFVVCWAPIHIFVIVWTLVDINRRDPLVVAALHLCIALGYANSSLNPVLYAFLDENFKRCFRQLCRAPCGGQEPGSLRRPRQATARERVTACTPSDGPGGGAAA

Rattus norvegicus = species: Rattus norvegicus; test: Selectivity ratio of IC50 for delta opioid receptor in Wistar rat brain membrane to IC50 for mu opioid receptor in Wistar rat brain membrane; assay type: cell membranes; method in brief: as §2
Mus musculus [5] = test: Antinociceptive activity in icv dosed in Swiss albino mouse assessed as jumping latency by hot plate method; assay type: functional; method in brief: as §1
Mus musculus [6] = test: Antinociceptive activity in Swiss albino mouse assessed as jumping latency at 10 ng, icv up to 30 mins by hot plate method; assay type: functional, organism-based; method in brief: as §1
Mus musculus [7] = species: Mus musculus; test: Antinociceptive activity in Swiss albino mouse assessed as jumping latency at 3 ng by hot plate method in presence of beta funaltrexamine; assay type: functional, organism-based
Method in brief: (§3)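 Hot plate test at 55 °C in male Swiss albino mice, 10 per group, with jumping latency read and a 240 s cut-off. Antagonists were given i.c.v.: beta-funaltrexamine, naltrindole at 1 µg/animal, nor-binaltorphimine at 5 µg/animal. Agonist peptides were given i.c.v. at 3 ng/animal. Inhibition of jumping expressed as %MPE.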

Mus musculus [8] = species: Mus musculus; test: Antinociceptive activity in Swiss albino mouse assessed as jumping latency at 3 ng by hot plate method in presence of naltrindole; assay type: functional, organism-based; method in brief: as §3
Mus musculus [9] = species: Mus musculus; test: Antinociceptive activity in Swiss albino mouse assessed as jumping latency at 3 ng by hot plate method in presence of norbinaltorphimine; assay type: functional, organism-based; method in brief: as §3
Brain = test: Drug uptake in Swiss albino mouse brain 0.01 to 1 mg/kg, iv; assay type: ADME, organism-based; parameters: dose 0.01-1 mg/kg, route intravenous; details: in vivo
Method in brief: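 Blood–brain barrier passage judged in vivo. Peptides at 0.01 and 1 mg/kg were injected intravenously into male Swiss albino mice 30 min before a 55 °C hot plate test. Paw licking, rearing and jumping latencies recorded with a 240 s cut-off and expressed as %MPE.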

Mus musculus [10] = test: Antinociceptive activity in Swiss albino mouse assessed as jumping latency at 3 ug, icv after 5 to 10 mins by hot plate method; assay type: functional, organism-based; method in brief: as §1
Mus musculus [11] = test: Antinociceptive activity in icv dosed Swiss albino mouse assessed as jumping latency at 3 ug, icv up to 90 mins by hot plate method; assay type: functional, organism-based; method in brief: as §1
Mus musculus [12] = test: Antinociceptive activity in Swiss albino mouse assessed as jumping latency at 10 ug, icv up to 90 mins by hot plate method; assay type: functional, organism-based; method in brief: as §1
Mus musculus [13] = test: Antinociceptive activity in Swiss albino mouse assessed as jumping latency at 10 ug, icv after 5 to 10 mins by hot plate method; assay type: functional, organism-based; method in brief: as §1

Compound: NC(=O)[C@@H]1CC(=O)NCCCC[C@@H](NC(=O)[C@@H](N)Cc2ccc(O)cc2)C(=O)N[C@@H](Cc2ccccc2)C(=O)N[C@@H](Cc2ccccc2)C(=O)N1 (H-Y[dK]FFD-NH2; lactam 2-5)
- Activity (Mus musculus [1]): Dose-dependent effect
- Activity (Mus musculus [2]): Dose-dependent effect
- half-life at 500 µM [3]: 6.05 h
- IC50 (Mu-type opioid receptor): 0.56 nM
- IC50 [4]: 279 nM
- Ratio IC50 (Rattus norvegicus): 498
- Activity (Mus musculus [5]): Dose-dependent effect
- ED50 (Mus musculus [5]): 0.05 µg

Compound: Cc1cc(O)cc(C)c1C[C@H](N)C(=O)N[C@@H]1CC(=O)NCCCC[C@@H](C(N)=O)NC(=O)[C@H]2CCCN2C(=O)[C@H](Cc2ccccc2)NC1=O
- Activity (Mus musculus [6]): Active
- Activity (Mus musculus [1]): Dose-dependent effect
- Activity (Mus musculus [2]): Dose-dependent effect
- Activity (Mus musculus [7]): inactive
- half-life at 500 µM [3]: 10.4 h
- IC50 (Mu-type opioid receptor): 4.4 nM
- Activity (Mus musculus [8]): Active
- IC50 [4]: 58.3 nM
- Activity (Mus musculus [9]): Active
- Ratio IC50 (Rattus norvegicus): 13.2
- Activity (Mus musculus [5]): Dose-dependent effect
- ED50 (Mus musculus [5]): <0.01 µg
- Drug uptake (Brain): Not Active

Compound: Cc1cc(O)cc(C)c1C[C@H](N)C(=O)N[C@@H]1CCCCNC(=O)C[C@@H](C(N)=O)NC(=O)[C@H](Cc2ccccc2)NC(=O)[C@H](Cc2ccccc2)NC1=O (H-[Dmt][dK]FFD-NH2; lactam 2-5)
- Activity (Mus musculus [1]): Dose-dependent effect
- Activity (Mus musculus [2]): Dose-dependent effect
- half-life at 500 µM [3]: > 16.7 h
- IC50 (Mu-type opioid receptor): 0.26 nM
- IC50 [4]: 400 nM
- Ratio IC50 (Rattus norvegicus): > 1000
- Activity (Mus musculus [5]): Dose-dependent effect
- ED50 (Mus musculus [5]): 0.02 µg

Compound: NC(=O)[C@@H]1CC(=O)NCCCC[C@@H](NC(=O)[C@@H](N)Cc2ccc(O)cc2)C(=O)N[C@@H](Cc2ccccc2)C(=O)N2CCC[C@@H]2C(=O)N1
- Activity (Mus musculus [1]): Dose-dependent effect
- Activity (Mus musculus [2]): Dose-dependent effect
- half-life at 500 µM [3]: 1.95 h
- IC50 (Mu-type opioid receptor): 89.5 nM
- IC50 [4]: > 1000 nM
- Ratio IC50 (Rattus norvegicus): > 11.2
- Activity (Mus musculus [5]): Dose-dependent effect
- ED50 (Mus musculus [5]): 0.02 µg

Compound: NC(=O)[C@@H]1CCCCNC(=O)C[C@@H](NC(=O)[C@@H](N)Cc2ccc(O)cc2)C(=O)N[C@@H](Cc2ccccc2)C(=O)N2CCC[C@@H]2C(=O)N1
- Activity (Mus musculus [1]): Dose-dependent effect
- Activity (Mus musculus [2]): Dose-dependent effect
- half-life at 500 µM [3]: 1.05 h
- IC50 (Mu-type opioid receptor): 15.3 nM
- IC50 [4]: > 1000 nM
- Ratio IC50 (Rattus norvegicus): > 65.3
- Activity (Mus musculus [5]): Dose-dependent effect
- ED50 (Mus musculus [5]): 0.07 µg

Compound: NC(=O)[C@H](Cc1ccccc1)NC(=O)[C@H](Cc1ccccc1)NC(=O)[C@@H]1CCCN1C(=O)[C@@H](N)Cc1ccc(O)cc1 [ENDOMORPHIN 2]
- Activity (Mus musculus [1]): Dose-dependent effect
- Activity (Mus musculus [10]): Active
- Activity (Mus musculus [11]): Active
- Activity (Mus musculus [2]): Dose-dependent effect
- half-life at 500 µM [3]: 0.238 h
- Activity (Mus musculus [5]): Dose-dependent effect
- ED50 (Mus musculus [5]): 5.48 µg

Compound: Cc1cc(O)cc(C)c1C[C@H](N)C(=O)N[C@@H]1CCCCNC(=O)C[C@@H](C(N)=O)NC(=O)[C@H]2CCCN2C(=O)[C@H](Cc2ccccc2)NC1=O
- Activity (Mus musculus [6]): Active
- Activity (Mus musculus [1]): Dose-dependent effect
- Activity (Mus musculus [2]): Dose-dependent effect
- Activity (Mus musculus [7]): inactive
- half-life at 500 µM [3]: > 16.7 h
- IC50 (Mu-type opioid receptor): 5.6 nM
- Activity (Mus musculus [8]): Active
- IC50 [4]: 132 nM
- Activity (Mus musculus [9]): Active
- Ratio IC50 (Rattus norvegicus): 23.5
- Activity (Mus musculus [5]): Dose-dependent effect
- ED50 (Mus musculus [5]): <0.01 µg
- Drug uptake (Brain): Not Active

Compound: NC(=O)[C@@H]1CCCN1C(=O)[C@H](Cc1ccccc1)NC(=O)[C@@H]1CCCN1C(=O)[C@@H](N)Cc1ccc(O)cc1 [MORPHICEPTIN] (H-YPFP-NH2)
- Activity (Mus musculus [1]): Dose-dependent effect
- Activity (Mus musculus [2]): Dose-dependent effect
- half-life at 500 µM [3]: 0.278 h
- IC50 (Mu-type opioid receptor): 56.6 nM
- Activity (Mus musculus [12]): Active
- IC50 [4]: > 1000 nM
- Ratio IC50 (Rattus norvegicus): > 17.7
- Activity (Mus musculus [13]): Active
- Activity (Mus musculus [5]): Dose-dependent effect
- ED50 (Mus musculus [5]): 5.11 µg

Compound: CC(C)[C@H](NC(=O)[C@H](CCC(=O)O)NC(=O)[C@H](Cc1ccccc1)NC(=O)[C@H](C)NC(=O)[C@@H](N)Cc1ccc(O)cc1)C(=O)N[C@H](C(=O)NCC(=O)O)C(C)C [DELTORPHINE II]
- IC50 [4]: 0.08 nM
